Test results published in ChEMBL document CHEMBL2375313, “Synthesis, in vitro antitumor evaluation and DNA-binding study of novel tetrahydroquinolines and some derived tricyclic and tetracyclic ring systems” (Eur J Med Chem, 2013).
Converted amounts (≈) assume the structure as drawn. The source made the active and inactive calls. The rule behind the calls is not given here.

Key:
NCI-H23 = assay: Cytotoxicity against human NCI-H23 cells assessed as growth inhibition at 10 uM after 48 hrs by sulphorhodamine B assay; format: functional; details: NCI-H23, 48 h, read-out: GI
Procedure, shortened: (§1)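 NCI-60 one-dose screen per the NCI Drug Evaluation Branch protocol. Cells given a single 10 µM concentration with 48 h continuous exposure. Growth estimated by sulphorhodamine B protein assay. Result expressed as percentage growth inhibition relative to untreated growth.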

CCRF-CEM = assay: Cytotoxicity against human CCRF-CEM cells assessed as growth inhibition at 10 uM after 48 hrs by sulphorhodamine B assay; format: functional; details: read-out: GI; procedure, shortened: as §1
HCT-15 = assay: Cytotoxicity against human HCT15 cells assessed as growth inhibition at 10 uM after 48 hrs by sulphorhodamine B assay; format: functional; details: HCT-15, 48 h, read-out: GI; procedure, shortened: as §1
HCT-116 = assay: Cytotoxicity against human HCT116 cells assessed as growth inhibition at 10 uM after 48 hrs by sulphorhodamine B assay; format: functional; details: HCT-116, 48 h, read-out: GI; procedure, shortened: as §1
UO-31 = assay: Cytotoxicity against human UO31 cells assessed as growth inhibition at 10 uM after 48 hrs by sulphorhodamine B assay; format: functional; details: UO-31, 48 h, read-out: GI; procedure, shortened: as §1
A549 = assay: Cytotoxicity against human A549 cells assessed as growth inhibition at 10 uM after 48 hrs by sulphorhodamine B assay; format: functional; details: A549, 48 h, read-out: GI; procedure, shortened: as §1
IGROV-1 = assay: Cytotoxicity against human IGROV1 cells assessed as growth inhibition at 10 uM after 48 hrs by sulphorhodamine B assay; format: functional; details: IGROV-1, 48 h, read-out: GI; procedure, shortened: as §1
SNB-75 = assay: Cytotoxicity against human SNB75 cells assessed as growth inhibition at 10 uM after 48 hrs by sulphorhodamine B assay; format: functional; details: SNB-75, 48 h, read-out: GI; procedure, shortened: as §1
SK-MEL-2 = assay: Cytotoxicity against human SK-MEL-2 cells assessed as growth inhibition at 10 uM after 48 hrs by sulphorhodamine B assay; format: functional; details: SK-MEL-2, 48 h, read-out: GI; procedure, shortened: as §1
[1] = Cytotoxicity against human EKVX cells assessed as growth inhibition at 10 uM after 48 hrs by sulphorhodamine B assay; format: functional; details: read-out: GI; procedure, shortened: as §1
M14 = assay: Cytotoxicity against human M14 cells assessed as growth inhibition at 10 uM after 48 hrs by sulphorhodamine B assay; format: functional; details: M14, 48 h, read-out: GI; procedure, shortened: as §1
CAKI-1 = assay: Cytotoxicity against human Caki1 cells assessed as growth inhibition at 10 uM after 48 hrs by sulphorhodamine B assay; format: functional; details: CAKI-1, 48 h, read-out: GI; procedure, shortened: as §1
MOLT-4 = assay: Cytotoxicity against human MOLT4 cells assessed as growth inhibition at 10 uM after 48 hrs by sulphorhodamine B assay; format: functional; details: MOLT-4, 48 h, read-out: GI; procedure, shortened: as §1
[2] = Displacement of methyl green from DNA (unknown origin) after 24 hrs
Procedure, shortened: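 DNA-methyl green complex was stirred in 0.05 M Tris-HCl pH 7.5 with 7.5 mmol MgSO4 at 37 °C for 24 h. Compound was dried down from EtOH in tubes and the DNA-methyl green solution added. A630 was read initially and after 24 h dark incubation at room temperature, corrected and normalized to untreated complex. IC50 is the concentration giving a 50% absorbance decrease; mean ± SD, n = 6.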

A498 = assay: Cytotoxicity against human A498 cells assessed as growth inhibition at 10 uM after 48 hrs by sulphorhodamine B assay; format: functional; details: A498, 48 h, read-out: GI; procedure, shortened: as §1
OVCAR-4 = assay: Cytotoxicity against human OVCAR4 cells assessed as growth inhibition at 10 uM after 48 hrs by sulphorhodamine B assay; format: functional; details: OVCAR-4, 48 h, read-out: GI; procedure, shortened: as §1
SK-MEL-5 = assay: Cytotoxicity against human SK-MEL-5 cells assessed as growth inhibition at 10 uM after 48 hrs by sulphorhodamine B assay; format: functional; details: SK-MEL-5, 48 h, read-out: GI; procedure, shortened: as §1
RPMI-8226 = assay: Cytotoxicity against human RPMI8226 cells assessed as growth inhibition at 10 uM after 48 hrs by sulphorhodamine B assay; format: functional; details: RPMI-8226, 48 h, read-out: GI; procedure, shortened: as §1
SR = assay: Cytotoxicity against human SR cells assessed as growth inhibition at 10 uM after 48 hrs by sulphorhodamine B assay; format: functional; details: read-out: GI; procedure, shortened: as §1
HOP-92 = assay: Cytotoxicity against human HOP92 cells assessed as growth inhibition at 10 uM after 48 hrs by sulphorhodamine B assay; format: functional; details: HOP-92, 48 h, read-out: GI; procedure, shortened: as §1
U-251 = assay: Cytotoxicity against human U251 cells assessed as growth inhibition at 10 uM after 48 hrs by sulphorhodamine B assay; format: functional; details: U-251, 48 h, read-out: GI; procedure, shortened: as §1
[3] = Binding affinity to DNA (unknown origin) at 5 mg/mL by RP-TLC plate analysis
Procedure, shortened: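 Reversed-phase C18 TLC plates pre-developed in methanol/water 8:2. Compound spotted at origin (5 mg/mL in methanol), then DNA (1 mg/mL in water/methanol 8:2) applied at the same spot. Plates developed in the same eluent; DNA located by anisaldehyde spray (blue). Ethidium bromide as positive control.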

T47D = assay: Cytotoxicity against human T47D cells assessed as growth inhibition at 10 uM after 48 hrs by sulphorhodamine B assay; format: functional; details: read-out: GI; procedure, shortened: as §1
OVCAR-5 = assay: Cytotoxicity against human OVCAR5 cells assessed as growth inhibition at 10 uM after 48 hrs by sulphorhodamine B assay; format: functional; details: OVCAR-5, 48 h, read-out: GI; procedure, shortened: as §1
SK-OV-3 = assay: Cytotoxicity against human SKOV3 cells assessed as growth inhibition at 10 uM after 48 hrs by sulphorhodamine B assay; format: functional; details: SK-OV-3, 48 h, read-out: GI; procedure, shortened: as §1
SF-295 = assay: Cytotoxicity against human SF295 cells assessed as growth inhibition at 10 uM after 48 hrs by sulphorhodamine B assay; format: functional; details: SF-295, 48 h, read-out: GI; procedure, shortened: as §1
RXF 393 = assay: Cytotoxicity against human RXF393 cells assessed as growth inhibition at 10 uM after 48 hrs by sulphorhodamine B assay; format: functional; details: RXF 393, 48 h, read-out: GI; procedure, shortened: as §1
NCI/ADR-RES = assay: Cytotoxicity against human NCI/ADR-RES cells assessed as growth inhibition at 10 uM after 48 hrs by sulphorhodamine B assay; format: functional; details: read-out: GI; procedure, shortened: as §1
SNB-19 = assay: Cytotoxicity against human SNB19 cells assessed as growth inhibition at 10 uM after 48 hrs by sulphorhodamine B assay; format: functional; details: SNB-19, 48 h, read-out: GI; procedure, shortened: as §1
Hs-578T = assay: Cytotoxicity against human Hs578T cells assessed as growth inhibition at 10 uM after 48 hrs by sulphorhodamine B assay; format: functional; details: read-out: GI; procedure, shortened: as §1
ACHN = assay: Cytotoxicity against human ACHN cells assessed as growth inhibition at 10 uM after 48 hrs by sulphorhodamine B assay; format: functional; details: read-out: GI; procedure, shortened: as §1
SF-268 = assay: Cytotoxicity against human SF268 cells assessed as growth inhibition at 10 uM after 48 hrs by sulphorhodamine B assay; format: functional; details: SF-268, 48 h, read-out: GI; procedure, shortened: as §1
LOX IMVI = assay: Cytotoxicity against human LOXIMVI cells assessed as growth inhibition at 10 uM after 48 hrs by sulphorhodamine B assay; format: functional; details: read-out: GI; procedure, shortened: as §1
HT-29 = assay: Cytotoxicity against human HT-29 cells assessed as growth inhibition at 10 uM after 48 hrs by sulphorhodamine B assay; format: functional; details: HT-29, 48 h, read-out: GI; procedure, shortened: as §1
PC-3 = assay: Cytotoxicity against human PC3 cells assessed as growth inhibition at 10 uM after 48 hrs by sulphorhodamine B assay; format: functional; details: PC-3, 48 h, read-out: GI; procedure, shortened: as §1
MDA-MB-435 = assay: Cytotoxicity against human MDA-MB-435 cells assessed as growth inhibition at 10 uM after 48 hrs by sulphorhodamine B assay; format: functional; details: MDA-MB-435, 48 h, read-out: GI; procedure, shortened: as §1
NCI-H522 = assay: Cytotoxicity against human NCI-H522 cells assessed as growth inhibition at 10 uM after 48 hrs by sulphorhodamine B assay; format: functional; details: NCI-H522, 48 h, read-out: GI; procedure, shortened: as §1
UACC-62 = assay: Cytotoxicity against human UACC62 cells assessed as growth inhibition at 10 uM after 48 hrs by sulphorhodamine B assay; format: functional; details: UACC-62, 48 h, read-out: GI; procedure, shortened: as §1
K562 = assay: Cytotoxicity against human K562 cells assessed as growth inhibition at 10 uM after 48 hrs by sulphorhodamine B assay; format: functional; details: K562, 48 h, read-out: GI; procedure, shortened: as §1
DU-145 = assay: Cytotoxicity against human DU145 cells assessed as growth inhibition at 10 uM after 48 hrs by sulphorhodamine B assay; format: functional; details: DU-145, 48 h, read-out: GI; procedure, shortened: as §1
HL-60(TB) = assay: Cytotoxicity against human HL-60(TB) cells assessed as growth inhibition at 10 uM after 48 hrs by sulphorhodamine B assay; format: functional; details: HL-60, 48 h, read-out: GI
Procedure, shortened: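 NCI-60 one-dose primary screen run to the Drug Evaluation Branch protocol. Cells are exposed to a single 10 µM concentration for 48 h continuously, and growth is read by SRB protein assay. Data are reported as percent growth of treated cells, expressed as % growth inhibition.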

MCF7 = assay: Cytotoxicity against human MCF7 cells assessed as growth inhibition at 10 uM after 48 hrs by sulphorhodamine B assay; format: functional; details: MCF7, 48 h, read-out: GI; procedure, shortened: as §1

## CC1CCCc2c1nc1[nH]c(=S)nc(N)c1c2-c1ccc(Cl)cc1 (configuration not stated)
NCI-H23
  inhibition of growth at 10 µM: 10.1%
CCRF-CEM
  inhibition of growth at 10 µM: 28.8%
HCT-15
  inhibition of growth at 10 µM: 14.3%
HCT-116
  inhibition of growth at 10 µM: 10.5%
UO-31
  inhibition of growth at 10 µM: < 10%
A549
  inhibition of growth at 10 µM: < 10%
IGROV-1
  inhibition of growth at 10 µM: 10%
SNB-75
  inhibition of growth at 10 µM: 10.2%
SK-MEL-2
  inhibition of growth at 10 µM: 11.4%
[1]
  inhibition of growth at 10 µM: 14.5%
M14
  inhibition of growth at 10 µM: < 10%
CAKI-1
  inhibition of growth at 10 µM: 31.3%
MOLT-4
  inhibition of growth at 10 µM: 26.2%
[2]
  IC50: 0.151 µg/mL (≈ 0.423 µM)
A498
  inhibition of growth at 10 µM: 11.5%
OVCAR-4
  inhibition of growth at 10 µM: < 10%
SK-MEL-5
  inhibition of growth at 10 µM: 10.3%
RPMI-8226
  inhibition of growth at 10 µM: 37%
SR
  inhibition of growth at 10 µM: 25.8%
HOP-92
  inhibition of growth at 10 µM: < 10%
U-251
  inhibition of growth at 10 µM: < 10%
[3]
  Activity: Active
T47D
  inhibition of growth at 10 µM: 15.2%
OVCAR-5
  inhibition of growth at 10 µM: < 10%
SK-OV-3
  inhibition of growth at 10 µM: < 10%
SF-295
  inhibition of growth at 10 µM: < 10%
RXF 393
  inhibition of growth at 10 µM: < 10%
NCI/ADR-RES
  inhibition of growth at 10 µM: < 10%
SNB-19
  inhibition of growth at 10 µM: 10%
Hs-578T
  inhibition of growth at 10 µM: < 10%
ACHN
  inhibition of growth at 10 µM: < 10%
SF-268
  inhibition of growth at 10 µM: 18.8%
LOX IMVI
  inhibition of growth at 10 µM: < 10%
HT-29
  inhibition of growth at 10 µM: < 10%
PC-3
  inhibition of growth at 10 µM: 56.7%
MDA-MB-435
  inhibition of growth at 10 µM: < 10%
NCI-H522
  inhibition of growth at 10 µM: 10%
UACC-62
  inhibition of growth at 10 µM: 15.8%
K562
  inhibition of growth at 10 µM: 15%
DU-145
  inhibition of growth at 10 µM: < 10%
HL-60(TB)
  inhibition of growth at 10 µM: 10%
MCF7
  inhibition of growth at 10 µM: 10.4%
